The values that follow come from ChEMBL document CHEMBL4266004, “Series of Alkynyl-Substituted Thienopyrimidines as Inhibitors of Protozoan Parasite Proliferation” (ACS Med Chem Lett, 2018).

Data set [1] has as its system Trypanosoma brucei. As to the kind of experiment: Antitrypanosomal activity against Trypanosoma brucei Lister 427 assessed as reduction in fraction of trypanosomes containing one nucleus at 9.5 uM after 3 hrs by mCLING/DAPI staining based fluorescence microsocpic method. The class given is functional, organism-based. An outline of the steps:
(§1)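 Mid-log bloodstream T. brucei (5 × 10^5 cells/mL) exposed to compound or DMSO for 3 h, fixed, stained with mCLING plus DAPI for kinetoplast and nuclear DNA; kinetoplasts and nuclei per cell counted by fluorescence microscopy (n >120 cells); mean percentages over three biological replicates; distribution compared by Pearson χ2.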

In data set [2] the test system is Mus musculus. In words: Toxicity in Swiss Webster mouse infected with Trypanosoma brucei Lister 427 at 130 mg/kg, po via gavage once daily for 10 days starting from 24 hrs post infection. It is filed as organism-based. The conditions noted are these: in vivo. An outline of the steps: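 Infected mice (four per group; 10^5 T. brucei Lister427) dosed orally 130 mg/kg once daily for 10 days from 24 h post-infection, vehicle 10% NMP/90% PEG; observed for signs of toxicity.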

Data set [3] concerns Trypanosoma brucei brucei. As to the kind of experiment: Antitrypanosomal activity against Trypanosoma brucei brucei 427 after 48 hrs by presto blue dye based fluorescence assay. It is filed as functional, organism-based. Particulars: Trypanosoma brucei, 427, 48 h.
The subject of data set [4] is Trypanosoma brucei. In words: Antitrypanosomal activity against Trypanosoma brucei Lister 427 infected in Swiss Webster mouse assessed as reduction in parasitemia at 130 mg/kg, po via gavage once daily for 10 days starting from 24 hrs post infection measured on day 13 by hemocytometric method. The class given is functional, organism-based. An outline of the steps: (§2)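 Mice, four per group, infected with 10^5 T. brucei Lister427 (day 0); from 24 h, 130 mg/kg by oral gavage once daily for 10 days in 10% NMP/90% PEG; controls received vehicle; parasitemia followed over time after infection; mean parasitemia compared by Student's t test.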

The subject of data set [5] is Trypanosoma brucei. In words: Inhibition of transferrin-647 uptake in Trypanosoma brucei Lister 427 at 9.5 uM after 3 hrs by propidium iodide staining based flow cytometry. The class given is functional, organism-based.
Data set [6] deals with Trypanosoma brucei. As to the kind of experiment: Antitrypanosomal activity against Trypanosoma brucei Lister 427 infected in Swiss Webster mouse assessed as mouse survival at 130 mg/kg, po via gavage once daily for 10 days starting from 24 hrs post infection (reference value: 5 day). It is filed as functional. An outline of the steps:
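Mice, four per group, infected with 10^5 T. brucei Lister427 on day 0. From 24 h, oral gavage at 130 mg/kg once daily for 10 days in 10% NMP/90% PEG; controls received vehicle only. Parasitemia followed through and after dosing. Survival compared by chi-square analysis of Kaplan–Meier data.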

Data set [7] concerns Mus musculus. As to the kind of experiment: Time at which plasma concentration stays above in vitro antitrypanosomal EC50 in Swiss Webster mouse at 130 mg/kg, po by LC-MS/MS analysis. The class given is ADME, organism-based. The conditions noted are these: in vivo.
Data set [8] has as its system Trypanosoma brucei. As to the kind of experiment: Antitrypanosomal activity against Trypanosoma brucei Lister 427 assessed as increase in fraction of trypanosomes containing one 2K2N at 9.5 uM after 3 hrs by mCLING/DAPI staining based fluorescence microsocpic method. The class given is functional, organism-based. Put shortly:
as §1

Data set [9] has as its system Trypanosoma brucei. In words: Antitrypanosomal activity against Trypanosoma brucei Lister 427 assessed as increase in fraction of trypanosomes containing one 2K1N at 9.5 uM after 3 hrs by mCLING/DAPI staining based fluorescence microsocpic method. The class given is functional, organism-based. Put shortly: as §1
The subject of data set [10] is Trypanosoma brucei. In words: Antitrypanosomal activity against Trypanosoma brucei Lister 427 assessed as reduction in fraction of trypanosomes containing one kinetoplast at 9.5 uM after 3 hrs by mCLING/DAPI staining based fluorescence microsocpic method. It is filed as functional, organism-based. Put shortly:
as §1

Data set [11] concerns Trypanosoma brucei. In words: Antitrypanosomal activity against Trypanosoma brucei Lister 427 infected in Swiss Webster mouse assessed as reduction in parasitemia at 130 mg/kg, po via gavage once daily for 10 days starting from 24 hrs post infection by hemocytometric method. It is filed as functional, organism-based. Put shortly:
as §2

Activity calls are given as the source filed them. The rule behind the calls is not given here. Bounds are passed on as bounds.

On to `Fc1cccc(COc2ccc(Nc3ncnc4cc(C#C[C@H]5CCCN5)sc34)cc2Cl)c1`, for which the result in the data set on Trypanosoma brucei [1], with Trypanosoma brucei [8], in the data set with Trypanosoma brucei [9], in the data set with Trypanosoma brucei [10] and with Trypanosoma brucei [11] was Active. The Activity entry in the data set with Mus musculus [2] is “Non-Toxic”. This compound came in with an EC50 in data set [3] of 260 nM. Moreover, in the data set with Trypanosoma brucei [4], the outcome was inactive. In addition, the inhibition result with Trypanosoma brucei [5] is “inactive”. In addition, the Survival in the data set on Trypanosoma brucei [6] turned out to be 7.5 days. Also, the Time result in the data set with Mus musculus [7] is given as “<= 4 hr”.
